# Data taken from ChEMBL document CHEMBL1148061, “Antiplatelet aggregation principles of Dendrobium loddigesii” (J Nat Prod, 1994).
# pIC50: −log10 of the molar value.
# How the values were obtained:
# [1] = Antiplatelet activity against washed rabbit platelet assessed as inhibition of arachidonic acid-induced platelet aggregation at 100 ug/ml preincubated for 3 mins by turbidimetric method; type: functional, Oryctolagus cuniculus; design: scale not given: the % may be the effect or the level left
# How it was run: (§1)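 Washed rabbit platelets from EDTA-anticoagulated platelet-rich plasma, 4.5×10^8/ml in Tyrode solution with 0.35% BSA, stirred at 1200 rpm at 37°. Turbidimetric read-out; % aggregation as means ± S.E. (n=3), Student's t test versus DMSO control.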
# Platelet = test: (§2) Antiplatelet activity against washed rabbit platelet assessed as inhibition of arachidonic acid-induced platelet aggregation preincubated for 3 mins by turbidimetric method; type: functional, cell-based; conditions: Oryctolagus cuniculus
# How it was run: (§3)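 Washed rabbit platelets, 4.5×10^8/ml in Tyrode–0.35% BSA, stirred at 1200 rpm at 37°. Compound preincubated 3 min (final DMSO 0.5%) before arachidonic acid 100 μM. Aggregation read turbidimetrically. Percent inhibition across concentrations given as means ± S.E. (n=3); IC50 taken from the concentration–response curve.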
# [2] = as §2; type: functional, cell-based; conditions: Oryctolagus cuniculus; how it was run: as §3
# [3] = Antiplatelet activity against washed rabbit platelet assessed as inhibition of arachidonic acid-induced platelet aggregation at 20 ug/ml preincubated for 3 mins by turbidimetric method; type: functional, Oryctolagus cuniculus; design: scale not given: the % may be the effect or the level left; how it was run: as §1
# [4] = Antiplatelet activity against washed rabbit platelet assessed as inhibition of thrombin-induced platelet aggregation at 100 ug/ml preincubated for 3 mins by turbidimetric method; type: functional, Oryctolagus cuniculus; design: scale not given: the % may be the effect or the level left; how it was run: as §1
# [5] = Antiplatelet activity against washed rabbit platelet assessed as inhibition of arachidonic acid-induced platelet aggregation at 10 ug/ml preincubated for 3 mins by turbidimetric method; values are per cent of control
# [6] = Antiplatelet activity against washed rabbit platelet assessed as inhibition of arachidonic acid-induced platelet aggregation at 5 ug/ml preincubated for 3 mins by turbidimetric method; values are per cent of control
# [7] = Antiplatelet activity against washed rabbit platelet assessed as inhibition of collagen-induced platelet aggregation at 100 ug/ml preincubated for 3 mins by turbidimetric method; type: functional, Oryctolagus cuniculus; design: scale not given: the % may be the effect or the level left; how it was run: as §1
# [8] = Antiplatelet activity against washed rabbit platelet assessed as inhibition of platelet activating factor-induced platelet aggregation at 100 ug/ml preincubated for 3 mins by turbidimetric method; type: functional, Oryctolagus cuniculus; design: scale not given: the % may be the effect or the level left; how it was run: as §1
# [9] = Antiplatelet activity against washed rabbit platelet assessed as inhibition of collagen-induced platelet aggregation at 5 ug/ml preincubated for 3 mins by turbidimetric method; type: functional, Oryctolagus cuniculus; how it was run: as §1
# [10] = Antiplatelet activity against washed rabbit platelet assessed as inhibition of arachidonic acid-induced platelet aggregation at 50 ug/ml preincubated for 3 mins by turbidimetric method; values are per cent of control
# [11] = Antiplatelet activity against washed rabbit platelet assessed as inhibition of platelet activating factor-induced platelet aggregation at 50 ug/ml preincubated for 3 mins by turbidimetric method; type: functional, Oryctolagus cuniculus; design: scale not given: the % may be the effect or the level left; how it was run: as §1
# [12] = Antiplatelet activity against washed rabbit platelet assessed as inhibition of collagen-induced platelet aggregation at 2 ug/ml preincubated for 3 mins by turbidimetric method; type: functional, Oryctolagus cuniculus; how it was run: as §1
# [13] = Antiplatelet activity against washed rabbit platelet assessed as inhibition of collagen-induced platelet aggregation at 50 ug/ml preincubated for 3 mins by turbidimetric method; type: functional, Oryctolagus cuniculus; design: scale not given: the % may be the effect or the level left; how it was run: as §1
# [14] = Antiplatelet activity against washed rabbit platelet assessed as inhibition of collagen-induced platelet aggregation at 10 ug/ml preincubated for 3 mins by turbidimetric method; type: functional, Oryctolagus cuniculus; how it was run: as §1
# [15] = Antiplatelet activity against washed rabbit platelet assessed as inhibition of collagen-induced platelet aggregation at 20 ug/ml preincubated for 3 mins by turbidimetric method; type: functional, Oryctolagus cuniculus; how it was run: as §1
pIC50 [2],Compound,Activity [1],Activity (Platelet),Activity [3],Activity [4],"level, % of control [5]","level, % of control [6]",Activity [7],Activity [8],aggregation [9],"level, % of control [10]",Activity [11],aggregation [12],Activity [13],aggregation [14],aggregation [15]
4.95,COc1cc(CCc2cc(OC)c(OC(C)=O)c(OC)c2)ccc1OC(C)=O [MOSCATILIN DIACETATE],0%,Dose-dependent effect,0%,93.4%,0%,33.9%,12.8%,36%,–,–,–,–,–,–,–
4.21,COc1cc(CCc2cc(OC)c(O)c(OC)c2)ccc1O [MOSCATILIN],0%,Dose-dependent effect,36.4%,85.3%,52%,78.7%,0%,24.7%,58.4%,0%,72.1%,78.5%,0%,42.3%,19.6%

Compound,pIC50 [2],Activity [1],Activity (Platelet),Activity [3],Activity [4],"level, % of control [5]","level, % of control [6]",Activity [7],Activity [8],aggregation [9],"level, % of control [10]",Activity [11],aggregation [12],Activity [13],aggregation [14],aggregation [15]
COc1cc(O)cc2ccc3cccc(O)c3c12 [MOSCATIN],4.43,0%,Dose-dependent effect,0%,41%,22.8%,87.6%,0%,24.7%,58.4%,0%,72.1%,78.5%,0%,42.3%,19.6%
